Test results taken from ChEMBL document CHEMBL5257120 (Bioorg Med Chem, 2023).

Columns and labels:
[1] = Hepatotoxicity in Swiss albino mouse assessed as alkaline phosphatase level at 300 mg/kg, po administered for 7 days (reference value: 260.10 +/- 26.76 U/L); format: toxicity, organism-based; conditions: in vivo, 168 h, time 7 day
Outline: (§1)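 Single acute oral dose (5, 50, 300 or 1000 mg/kg) given to Swiss albino mice, n = 6, with 7-day observation. At the end, haematological and serum biochemical parameters were measured. Compared with untreated controls; mean ± SE, ANOVA, p < 0.05.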

[2] = Toxicity in Swiss albino mouse assessed as cholesterol level at 1000 mg/kg, po administered for 7 days (reference value: 140.17 +/- 3.76 mg/dl); format: organism-based; conditions: in vivo, 168 h, time 7 day
[3] = Toxicity in Swiss albino mouse assessed as mortality at 5 to 1000 mg/kg, po administered for 7 days; format: organism-based; conditions: in vivo, 168 h, dose 5-1000 mg/kg, time 7 day
[4] = Antiinflammatory activity in mouse peritoneal macrophage assessed as reduction in LPS-induced TNFalpha production at 10 ug/ml; format: functional; conditions: dose 10 µg/ml
[5] = Hepatotoxicity in Swiss albino mouse assessed as serum protein level at 5 mg/kg, po administered for 7 days (reference value: 5.73 +/- 0.21 mg/ml); format: toxicity, organism-based; conditions: in vivo, 168 h, time 7 day; outline: as §1
[6] = Hepatotoxicity in Swiss albino mouse assessed as alkaline phosphatase level at 50 mg/kg, po administered for 7 days (reference value: 260.10 +/- 26.76 U/L); format: toxicity, organism-based; conditions: in vivo, 168 h, time 7 day; outline: as §1
[7] = Toxicity in Swiss albino mouse assessed as cholesterol level at 5 mg/kg, po administered for 7 days (reference value: 140.17 +/- 3.76 mg/dl); format: organism-based; conditions: in vivo, 168 h, time 7 day
[8] = Toxicity in Swiss albino mouse assessed as change in absolute spleen weight at 5 to 1000 mg/kg, po administered for 7 days; format: organism-based; conditions: in vivo, 168 h, dose 5-1000 mg/kg, time 7 day
[9] = Hepatotoxicity in Swiss albino mouse assessed as SGOT level at 50 mg/kg, po administered for 7 days (reference value: 31.51 +/- 6.31 U/L); format: toxicity, organism-based; conditions: in vivo, 168 h, time 7 day; outline: as §1
[10] = Toxicity in Swiss albino mouse assessed as cholesterol level at 300 mg/kg, po administered for 7 days (reference value: 140.17 +/- 3.76 mg/dl); format: organism-based; conditions: in vivo, 168 h, time 7 day
[11] = Toxicity in Swiss albino mouse assessed as change in absolute heart weight at 5 to 1000 mg/kg, po administered for 7 days; format: organism-based; conditions: in vivo, 168 h, dose 5-1000 mg/kg, time 7 day
[12] = Antiinflammatory activity in mouse peritoneal macrophage assessed as inhibition of LPS-induced TNFalpha production at 1 ug/ml relative to control; format: functional; design: scale not given: the % may be the effect or the level left; conditions: dose 1 µg/ml
[13] = Toxicity in Swiss albino mouse assessed as RBC level at 300 mg/kg, po administered for 7 days (reference value: 7.13 +/- 0.40 million/mm3); format: organism-based, Erythrocyte; conditions: in vivo, 168 h, time 7 day; outline: as §1
[14] = Toxicity in Swiss albino mouse assessed as triglyceride level at 300 mg/kg, po administered for 7 days (reference value: 136.88 +/- 3.12 mg/dl); format: organism-based; conditions: in vivo, 168 h, time 7 day
[15] = Hepatotoxicity in Swiss albino mouse assessed as serum protein level at 50 mg/kg, po administered for 7 days (reference value: 5.73 +/- 0.21 mg/ml); format: toxicity, organism-based; conditions: in vivo, 168 h, time 7 day; outline: as §1
[16] = Hepatotoxicity in Swiss albino mouse assessed as SGPT level at 300 mg/kg, po administered for 7 days (reference value: 17.01 +/- 2.33 U/L); format: toxicity, organism-based; conditions: in vivo, 168 h, time 7 day; outline: as §1
[17] = Hepatotoxicity in Swiss albino mouse assessed as SGPT level at 1000 mg/kg, po administered for 7 days (reference value: 17.01 +/- 2.33 U/L); format: toxicity, organism-based; conditions: in vivo, 168 h, time 7 day; outline: as §1
[18] = Toxicity in Swiss albino mouse assessed as change in body weight at 50 mg/kg, po administered for 7 days (reference value: 29.35 +/- 0.57 g); format: organism-based; conditions: in vivo, 168 h, time 7 day
[19] = Toxicity in Swiss albino mouse assessed as RBC level at 5 mg/kg, po administered for 7 days (reference value: 7.13 +/- 0.40 million/mm3); format: organism-based, Erythrocyte; conditions: in vivo, 168 h, time 7 day; outline: as §1
[20] = Hepatotoxicity in Swiss albino mouse assessed as albumin level at 300 mg/kg, po administered for 7 days (reference value: 4.12 +/- 0.17 g/dl); format: toxicity, organism-based; conditions: in vivo, 168 h, time 7 day; outline: as §1
[21] = Toxicity in Swiss albino mouse assessed as morbidity at 5 to 1000 mg/kg, po administered for 7 days; format: organism-based; conditions: in vivo, 168 h, dose 5-1000 mg/kg, time 7 day
[22] = Toxicity in Swiss albino mouse assessed as triglyceride level at 5 mg/kg, po administered for 7 days (reference value: 136.88 +/- 3.12 mg/dl); format: organism-based; conditions: in vivo, 168 h, time 7 day
[23] = Antiinflammatory activity in mouse peritoneal macrophage assessed as inhibition of LPS-induced IL6 production at 10 ug/ml relative to control; format: functional; design: scale not given: the % may be the effect or the level left; conditions: dose 10 µg/ml
[24] = Hepatotoxicity in Swiss albino mouse assessed as albumin level at 1000 mg/kg, po administered for 7 days (reference value: 4.12 +/- 0.17 g/dl); format: toxicity, organism-based; conditions: in vivo, 168 h, time 7 day; outline: as §1
[25] = Antiinflammatory activity in mouse peritoneal macrophage assessed as inhibition of LPS-induced TNFalpha production at 10 ug/ml relative to control; format: functional; design: scale not given: the % may be the effect or the level left; conditions: dose 10 µg/ml
[26] = Toxicity in Swiss albino mouse assessed as change in relative lungs weight at 5 to 1000 mg/kg, po administered for 7 days; format: organism-based; conditions: in vivo, 168 h, dose 5-1000 mg/kg, time 7 day
[27] = Toxicity in Swiss albino mouse assessed as change in relative liver weight at 5 to 1000 mg/kg, po administered for 7 days; format: organism-based; conditions: in vivo, 168 h, dose 5-1000 mg/kg, time 7 day
[28] = Hepatotoxicity in Swiss albino mouse assessed as albumin level at 50 mg/kg, po administered for 7 days (reference value: 4.12 +/- 0.17 g/dl); format: toxicity, organism-based; conditions: in vivo, 168 h, time 7 day; outline: as §1
[29] = Toxicity in Swiss albino mouse assessed as change in relative kidney weight at 5 to 1000 mg/kg, po administered for 7 days; format: organism-based; conditions: in vivo, 168 h, dose 5-1000 mg/kg, time 7 day
[30] = tested on: K562; assay: Cytotoxicity against human K562 cells incubated for 72 hrs by Sulphorhodamine assay; format: functional, cell-based; conditions: K562, 72 h
[31] = Toxicity in Swiss albino mouse assessed as haemoglobin level at 50 mg/kg, po administered for 7 days (reference value: 15.66 +/- 0.80 g/dl); format: organism-based; conditions: in vivo, 168 h, time 7 day
[32] = Toxicity in Swiss albino mouse assessed as WBC level at 50 mg/kg, po administered for 7 days (reference value: 5.29 +/- 0.51 10^3/mm3); format: organism-based; conditions: in vivo, 168 h, time 7 day
[33] = Hepatotoxicity in Swiss albino mouse assessed as SGOT level at 300 mg/kg, po administered for 7 days (reference value: 31.51 +/- 6.31 U/L); format: toxicity, organism-based; conditions: in vivo, 168 h, time 7 day; outline: as §1
[34] = Toxicity in Swiss albino mouse assessed as WBC level at 5 mg/kg, po administered for 7 days (reference value: 5.29 +/- 0.51 10^3/mm3); format: organism-based; conditions: in vivo, 168 h, time 7 day
[35] = Antiinflammatory activity in mouse peritoneal macrophage assessed as reduction in LPS-induced IL6 production at 10 ug/ml; format: functional; conditions: dose 10 µg/ml

## COc1cc(C2/C(=C/c3ccc(/C=C/C(=O)NO)cc3)C(=O)c3cc(OC)c(OC)c(OC)c32)cc(OC)c1OC (stereo not given)
[1]
  Activity: 238.88 U/L
[2]
  Activity: 157.22 mg/dL
[3]
  Activity: Non-Toxic
[4]
  Activity: 872.08 pg/mL
[5]
  Activity: 5.44 mg/mL
[6]
  Activity: 281.72 U/L
[7]
  Activity: 162.42 mg/dL
[8]
  Activity: Non-Toxic
[9]
  Activity: 33.67 U/L
[10]
  Activity: 157.14 mg/dL
[11]
  Activity: Non-Toxic
[12]
  Activity: 17.28%
[13]
  Activity: 8.48 million/mm3
[14]
  Activity: 127.18 mg/dL
[15]
  Activity: 5.64 mg/mL
[16]
  Activity: 17.95 U/L
[17]
  Activity: 22.91 U/L
[18]
  Activity: 28.18 g
[19]
  Activity: 8.96 million/mm3
[20]
  Activity: 4.46 g/dL
[21]
  Activity: Non-Toxic
[22]
  Activity: 146.79 mg/dL
[23]
  Activity: 27.01%
[24]
  Activity: 4.53 g/dL
[25]
  Activity: 29.22%
[26]
  Activity: Non-Toxic
[27]
  Activity: Non-Toxic
[28]
  Activity: 4.36 g/dL
[29]
  Activity: Non-Toxic
[30]
  IC50: 3.27 µM
[31]
  Activity: 15.54 g/dL
[32]
  Activity: 4.34 10^3/mm3
[33]
  Activity: 29.93 U/L
[34]
  Activity: 5.01 10^3/mm3
[35]
  Activity: 2199.42 pg/mL
